Results from publication PMC3066299 (Bioorganic & medicinal chemistry, 2011).
Where two headings read alike, the source gives them in different places. Blank lines part the entries; values can stand above or below the compound they belong to.

Tests used:
GHSR [1] = settings: read-out: GHSR binding affinity Ki; cited from earlier work
[2] = format: in vivo, CD1 mice; settings: for Brain regional distribution: i.v., mean ± SD (n=3)
Outline: (§1)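 Male CD1 mice (23-28 g) received the radiotracer i.v. via a lateral tail vein: 0.1 mCi in 0.2 ml saline, specific radioactivity ~4000 mCi/µmol. Animals were killed by cervical dislocation at set times up to 90 min. Brain regions and body organs were removed, dissected on ice, weighed and gamma-counted alongside injectate standards. Uptake was expressed as %ID/g tissue.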

[3] = Baseline dissection study, whole body distribution of radioactivity in CD1 mice; format: in vivo; settings: mean ± SD (n=5)
Outline: as §1

GHSR [4] = biological target: GHSR (Mus musculus, UniProt Q99P50); test: Blocking dissection studies in mice with GHSR antagonist 2; format: in vivo, CD1 mice; settings: for Whole body distribution: block with 2 (1 mg/kg), 90 min, mean ± SD (n=5), P>0.05 vs baseline
Chain of GHSR (Mus musculus, UniProt Q99P50) (Q99P50 whole entry): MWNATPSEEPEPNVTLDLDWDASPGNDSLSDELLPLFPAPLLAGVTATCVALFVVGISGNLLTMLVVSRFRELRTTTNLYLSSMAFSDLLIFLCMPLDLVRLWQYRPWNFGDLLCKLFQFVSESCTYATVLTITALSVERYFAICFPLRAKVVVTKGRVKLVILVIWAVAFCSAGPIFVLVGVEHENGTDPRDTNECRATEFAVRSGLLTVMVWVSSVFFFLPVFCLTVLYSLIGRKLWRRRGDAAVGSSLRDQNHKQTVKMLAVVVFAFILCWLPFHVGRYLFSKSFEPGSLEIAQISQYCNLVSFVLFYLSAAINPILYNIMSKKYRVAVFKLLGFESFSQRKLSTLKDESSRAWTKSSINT
Outline: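 Male CD1 mice were pretreated s.c. with a GHSR blocker at 1 mg/kg, or with vehicle (saline/alcohol 9:1, 0.1 mL). Fifteen minutes later they received radiotracer i.v. (0.1 mCi in 0.2 mL saline, ~4000 mCi/µmol). Tissues were harvested 90 min after tracer and counted for radioactivity. Groups were five animals each, baseline and blockade.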

[5] = Observation of pharmacological effects after tracer dose in CD1 mice; format: in vivo; settings: tracer dose approximately 0.5 nmol/kg, intravenously, CD1 mice (n=30)

SMILES: Cc1ccccc1-c1nc2ccc(Oc3ccc(F)cc3)cc2c(=O)n1CC1CCCN(C(C)C)C1 (stereo not drawn) [N-isopropyl derivative]
Ki (GHSR [1]): 0.47 nM

Brain regional distribution ([2]; Cerebellum, 10 min): 0.63±0.06 %injected dose /g tissue
Brain regional distribution ([2]; Cerebellum, 30 min): 0.56±0.09 %injected dose /g tissue
Brain regional distribution ([2]; Cerebellum, 60 min): 0.59±0.08 %injected dose /g tissue
Brain regional distribution ([2]; Cerebellum, 90 min): 0.59±0.10 %injected dose /g tissue
Brain regional distribution ([2]; Cortex, 10 min): 0.63±0.09 %injected dose /g tissue
Brain regional distribution ([2]; Cortex, 30 min): 0.60±0.06 %injected dose /g tissue
Brain regional distribution ([2]; Cortex, 60 min): 0.65±0.12 %injected dose /g tissue
Brain regional distribution ([2]; Cortex, 90 min): 0.66±0.15 %injected dose /g tissue
Brain regional distribution ([2]; Hippocampus, 10 min): 0.60±0.13 %injected dose /g tissue
Brain regional distribution ([2]; Hippocampus, 30 min): 0.59±0.09 %injected dose /g tissue
Brain regional distribution ([2]; Hippocampus, 60 min): 0.71±0.08 %injected dose /g tissue
Brain regional distribution ([2]; Hippocampus, 90 min): 0.65±0.12 %injected dose /g tissue
Brain regional distribution ([2]; Hypothalamus, 10 min): 0.56±0.08 %injected dose /g tissue
Brain regional distribution ([2]; Hypothalamus, 30 min): 0.58±0.08 %injected dose /g tissue
Brain regional distribution ([2]; Hypothalamus, 60 min): 0.74±0.12 %injected dose /g tissue
Brain regional distribution ([2]; Hypothalamus, 90 min): 0.86±0.20 %injected dose /g tissue
Brain regional distribution ([2]; Rest of brain, 10 min): 0.54±0.07 %injected dose /g tissue
Brain regional distribution ([2]; Rest of brain, 30 min): 0.57±0.06 %injected dose /g tissue
Brain regional distribution ([2]; Rest of brain, 60 min): 0.62±0.02 %injected dose /g tissue
Brain regional distribution ([2]; Rest of brain, 90 min): 0.54±0.08 %injected dose /g tissue
hypothalamus-to-cerebellum ratio ([2]; value reached over the 90 min observation period): 1.6
Whole body distribution ([3]; Adrenals, 10 min): 15.57±1.76 %injected dose /g tissue
Whole body distribution ([3]; Adrenals, 30 min): 10.77±2.65 %injected dose /g tissue
Whole body distribution ([3]; Adrenals, 90 min): 7.87±1.22 %injected dose /g tissue
Whole body distribution ([3]; Blood, 10 min): 2.14±0.13 %injected dose /g tissue
Whole body distribution ([3]; Blood, 30 min): 1.87±0.31 %injected dose /g tissue
Whole body distribution ([3]; Blood, 90 min): 2.01±0.29 %injected dose /g tissue
Whole body distribution ([3]; Heart, 10 min): 5.11±0.30 %injected dose /g tissue
Whole body distribution ([3]; Heart, 30 min): 3.91±0.55 %injected dose /g tissue
Whole body distribution ([3]; Heart, 90 min): 2.94±0.33 %injected dose /g tissue
Whole body distribution ([3]; Liver, 10 min): 18.63±1.29 %injected dose /g tissue
Whole body distribution ([3]; Liver, 30 min): 14.60±1.89 %injected dose /g tissue
Whole body distribution ([3]; Liver, 90 min): 13.46±0.97 %injected dose /g tissue
Whole body distribution ([3]; Lung, 10 min): 26.44±1.32 %injected dose /g tissue
Whole body distribution ([3]; Lung, 30 min): 24.02±8.55 %injected dose /g tissue
Whole body distribution ([3]; Lung, 90 min): 14.74±3.46 %injected dose /g tissue
Whole body distribution ([3]; Muscle, 10 min): 3.79±0.68 %injected dose /g tissue
Whole body distribution ([3]; Muscle, 30 min): 3.02±0.45 %injected dose /g tissue
Whole body distribution ([3]; Muscle, 90 min): 2.09±0.47 %injected dose /g tissue
Whole body distribution ([3]; Testis, 10 min): 1.07±0.01 %injected dose /g tissue
Whole body distribution ([3]; Testis, 30 min): 1.39±0.20 %injected dose /g tissue
Whole body distribution ([3]; Testis, 90 min): 1.96±0.14 %injected dose /g tissue
Whole body distribution (GHSR [4]; Adrenals): 10.02±1.80 %injected dose /g tissue
Whole body distribution (GHSR [4]; Blood): 2.01±0.53 %injected dose /g tissue
Whole body distribution (GHSR [4]; Heart): 3.74±0.57 %injected dose /g tissue
Whole body distribution (GHSR [4]; Liver): 14.77±1.02 %injected dose /g tissue
Whole body distribution (GHSR [4]; Lung): 16.28±3.65 %injected dose /g tissue
Whole body distribution (GHSR [4]; Muscle): 2.22±0.79 %injected dose /g tissue
Whole body distribution (GHSR [4]; Testis): 2.25±0.30 %injected dose /g tissue
specific binding (GHSR [4]; cerebral distribution in CD1 mice): 38%
observed pharmacological effects [5]: no observed pharmacological effects
SMILES: Cc1ccccc1-c1nc2ccc(Oc3ccc(F)cc3)cc2c(=O)n1C[C@H]1CCCN([11CH3])C1 [[^11C]1, (S)-6-(4-fluorophenoxy)-3-((1-[^11C]methylpiperidin-3-yl)methyl)-2-o-tolylquinazolin-4(3H)-one]

blockade of [11C]1 in the rest of the brain (GHSR [4]; blocking dose of 2 1 mg/kg s.c., 90 min after radioligand, P>0.05 (n=5)): minimal
SMILES: Cc1ccccc1-c1nc2ccc(Oc3ccc(F)cc3)cc2c(=O)n1C[C@H]1CCCNC1 [compound 2, (S)-6-(4-fluorophenoxy)-3-(piperidin-3-ylmethyl)-2-o-tolylquinazolin-4(3H)-one, reference compound]
Ki (GHSR [1]): 0.9 nM
